Experimental findings from ChEMBL document CHEMBL4118021, “Studies of TAK1-centered polypharmacology with novel covalent TAK1 inhibitors” (Bioorg Med Chem, 2017) are described below.

Structures are written as SMILES. Activity calls are given as the source filed them. The rule behind the calls is not given here.

For assay [1], the target named is Ubiquitin-like modifier-activating enzyme 1 (Homo sapiens) (UniProt P22314). Kind of assay: Binding affinity to UBA1 in human NCI-H358 cells at 1 uM by mass spectrometry based pull down assay. The format is cell-based.
Sequence of Ubiquitin-like modifier-activating enzyme 1 (Homo sapiens) (P22314 whole entry): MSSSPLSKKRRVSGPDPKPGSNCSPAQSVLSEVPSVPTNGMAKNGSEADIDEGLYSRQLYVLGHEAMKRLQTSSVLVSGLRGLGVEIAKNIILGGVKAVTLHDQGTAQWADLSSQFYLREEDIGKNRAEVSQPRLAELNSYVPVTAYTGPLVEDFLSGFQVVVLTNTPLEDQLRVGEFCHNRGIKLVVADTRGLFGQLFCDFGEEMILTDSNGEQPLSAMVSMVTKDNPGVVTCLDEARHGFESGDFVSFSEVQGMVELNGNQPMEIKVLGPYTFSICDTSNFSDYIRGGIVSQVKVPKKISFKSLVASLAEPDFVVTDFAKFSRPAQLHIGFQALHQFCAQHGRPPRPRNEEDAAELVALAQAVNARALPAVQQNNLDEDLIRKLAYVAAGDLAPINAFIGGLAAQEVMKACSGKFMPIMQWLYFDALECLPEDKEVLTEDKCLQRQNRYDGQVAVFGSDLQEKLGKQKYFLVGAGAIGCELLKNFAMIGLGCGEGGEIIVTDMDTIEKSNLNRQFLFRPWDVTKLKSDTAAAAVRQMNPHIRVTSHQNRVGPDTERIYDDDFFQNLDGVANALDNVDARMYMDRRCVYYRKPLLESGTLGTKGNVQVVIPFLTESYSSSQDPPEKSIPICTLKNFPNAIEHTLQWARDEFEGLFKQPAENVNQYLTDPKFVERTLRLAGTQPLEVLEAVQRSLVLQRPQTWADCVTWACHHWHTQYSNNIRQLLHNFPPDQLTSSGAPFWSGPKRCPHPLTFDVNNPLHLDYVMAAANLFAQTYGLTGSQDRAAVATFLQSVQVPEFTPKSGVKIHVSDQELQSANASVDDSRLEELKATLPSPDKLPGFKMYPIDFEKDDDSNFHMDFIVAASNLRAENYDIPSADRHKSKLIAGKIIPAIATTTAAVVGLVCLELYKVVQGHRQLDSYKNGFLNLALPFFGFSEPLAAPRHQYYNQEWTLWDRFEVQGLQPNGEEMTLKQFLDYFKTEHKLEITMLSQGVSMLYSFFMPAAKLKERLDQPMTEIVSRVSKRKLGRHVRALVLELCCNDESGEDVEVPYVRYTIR
The target in assay [2] is Cytochrome c (Homo sapiens) (UniProt P99999). Kind of assay: Binding affinity to CYCS in human NCI-H358 cells at 1 uM by mass spectrometry based pull down assay. The format is cell-based.
Sequence of Cytochrome c (Homo sapiens) (P99999 whole entry): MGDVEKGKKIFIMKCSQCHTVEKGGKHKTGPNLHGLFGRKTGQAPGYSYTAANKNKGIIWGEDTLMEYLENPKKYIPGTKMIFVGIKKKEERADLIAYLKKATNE
The target in assay [3] is E3 ubiquitin-protein ligase HUWE1 (Homo sapiens) (UniProt Q7Z6Z7). Description: Binding affinity to HUWE1 in human NCI-H23 cells at 1 uM by mass spectrometry based pull down assay. The format is cell-based.
Assay [4] concerns the target Leucine-rich repeat-containing protein 15 (Homo sapiens) (UniProt Q8TF66). Description: Binding affinity to LRRC15 in human NCI-H23 cells at 1 uM by mass spectrometry based pull down assay. The class given is cell-based.
For assay [5], the target named is Small COPII coat GTPase SAR1A (Homo sapiens) (UniProt Q9NR31). Description: Binding affinity to SAR1A in human NCI-H23 cells at 1 uM by mass spectrometry based pull down assay. The format is cell-based.
Sequence of Small COPII coat GTPase SAR1A (Homo sapiens) (Q9NR31 whole entry): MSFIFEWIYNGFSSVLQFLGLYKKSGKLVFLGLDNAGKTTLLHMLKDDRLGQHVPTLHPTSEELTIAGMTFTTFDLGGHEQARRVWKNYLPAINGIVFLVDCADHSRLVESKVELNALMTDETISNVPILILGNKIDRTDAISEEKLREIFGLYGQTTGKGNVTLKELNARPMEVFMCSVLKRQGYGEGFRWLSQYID
Assay [6] has as its target Apoptosis regulator BAX (Homo sapiens) (UniProt Q07812). Kind of assay: Binding affinity to BAX in human NCI-H23 cells at 1 uM by mass spectrometry based pull down assay. The class given is cell-based.
For assay [7], the target named is Cytosolic iron-sulfur assembly component 2B (Homo sapiens) (UniProt Q9Y3D0). Description: Binding affinity to FAM96B in human NCI-H23 cells at 1 uM by mass spectrometry based pull down assay. The format is cell-based.
Sequence of Cytosolic iron-sulfur assembly component 2B (Homo sapiens) (Q9Y3D0 whole entry): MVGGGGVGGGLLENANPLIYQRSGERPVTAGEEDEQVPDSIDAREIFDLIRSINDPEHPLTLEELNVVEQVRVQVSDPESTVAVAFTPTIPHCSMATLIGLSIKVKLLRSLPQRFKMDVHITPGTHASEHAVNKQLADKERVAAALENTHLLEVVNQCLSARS
Assay [8] concerns the target tRNA (guanosine(18)-2'-O)-methyltransferase TARBP1 (Homo sapiens) (UniProt Q13395). Kind of assay: Binding affinity to TARBP1 in human NCI-H358 cells at 1 uM by mass spectrometry based pull down assay. The class given is cell-based.
The target in assay [9] is T1, Dual specificity mitogen-activated protein kinase kinase 5 (Homo sapiens) (UniProt Q13163).
T1 sequence (whole entry): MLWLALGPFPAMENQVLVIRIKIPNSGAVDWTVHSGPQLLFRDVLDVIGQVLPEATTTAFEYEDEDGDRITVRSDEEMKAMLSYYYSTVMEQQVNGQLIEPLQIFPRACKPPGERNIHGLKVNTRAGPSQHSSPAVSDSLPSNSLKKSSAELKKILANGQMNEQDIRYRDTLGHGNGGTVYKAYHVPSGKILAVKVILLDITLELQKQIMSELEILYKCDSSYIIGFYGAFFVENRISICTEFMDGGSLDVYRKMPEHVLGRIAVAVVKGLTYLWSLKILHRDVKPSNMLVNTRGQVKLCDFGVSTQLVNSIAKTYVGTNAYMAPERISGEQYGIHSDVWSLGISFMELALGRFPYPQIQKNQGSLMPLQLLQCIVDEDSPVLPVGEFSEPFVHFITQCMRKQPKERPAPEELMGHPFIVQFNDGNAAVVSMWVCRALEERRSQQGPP
Kind of assay: Binding affinity to MAP2K5 in human NCI-H23 cells at 1 uM by mass spectrometry based pull down assay. The class given is cell-based.

Assay [10] deals with Dual specificity mitogen-activated protein kinase kinase 2 (Homo sapiens) (UniProt P36507). Kind of assay: Binding affinity to MAP2K2 in human NCI-H358 cells at 1 uM by mass spectrometry based pull down assay. The format is cell-based.
Sequence of Dual specificity mitogen-activated protein kinase kinase 2 (Homo sapiens) (P36507 whole entry, the tested form may be a part): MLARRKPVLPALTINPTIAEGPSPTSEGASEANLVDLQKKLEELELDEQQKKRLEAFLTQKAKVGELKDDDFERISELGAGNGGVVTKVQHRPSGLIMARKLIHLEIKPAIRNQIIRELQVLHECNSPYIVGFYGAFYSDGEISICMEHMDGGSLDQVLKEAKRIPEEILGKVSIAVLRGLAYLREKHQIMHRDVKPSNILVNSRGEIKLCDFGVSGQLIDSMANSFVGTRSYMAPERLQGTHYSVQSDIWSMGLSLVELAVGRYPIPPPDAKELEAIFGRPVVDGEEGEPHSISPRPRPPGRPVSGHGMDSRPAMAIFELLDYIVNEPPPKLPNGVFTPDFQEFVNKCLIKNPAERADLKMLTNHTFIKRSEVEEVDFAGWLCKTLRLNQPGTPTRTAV
Assay [11] deals with Vascular endothelial growth factor receptor 1 (Homo sapiens) (UniProt P17948). Description: Inhibition of human FLT1 (781 to 1239 residues) expressed in bacterial expression system assessed as enzyme activity at 1 uM by KINOMEScan assay relative to control. More on the design: scale not given: the % may be the effect or the level left. Summed up: (§1)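 In vitro ATP-site competition binding assay across a panel of 456 kinases, with compound tested at 1 and 10 μM.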

In assay [12] the target is T2, Dual specificity mitogen-activated protein kinase kinase 4 (Homo sapiens) (UniProt P45985).
T2 sequence (whole entry): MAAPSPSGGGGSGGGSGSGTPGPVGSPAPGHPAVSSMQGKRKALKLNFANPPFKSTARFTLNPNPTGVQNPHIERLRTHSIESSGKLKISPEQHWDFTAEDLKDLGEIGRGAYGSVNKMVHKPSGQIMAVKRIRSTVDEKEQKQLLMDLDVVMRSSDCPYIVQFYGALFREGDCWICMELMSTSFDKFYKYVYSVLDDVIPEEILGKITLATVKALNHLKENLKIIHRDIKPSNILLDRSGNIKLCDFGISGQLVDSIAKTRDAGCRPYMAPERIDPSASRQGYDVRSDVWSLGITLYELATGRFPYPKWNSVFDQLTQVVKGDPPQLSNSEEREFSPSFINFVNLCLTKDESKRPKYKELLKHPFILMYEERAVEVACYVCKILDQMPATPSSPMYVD
Description: Inhibition of human MEK4 (84 to 399 residues) expressed in mammalian expression system assessed as enzyme activity at 10 uM by KINOMEScan assay relative to control. On the set-up: scale not given: the % may be the effect or the level left. Summed up:
as §1

The target in assay [13] is Dual specificity mitogen-activated protein kinase kinase 2 (Homo sapiens) (UniProt P36507). Description: Inhibition of full length human MEK2 (1 to 400 residues) expressed in mammalian expression system assessed as enzyme activity at 1 uM by KINOMEScan assay relative to control. More on the design: scale not given: the % may be the effect or the level left. Summed up: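 In vitro ATP-site competition binding assay (KinomeScan) across a panel of 456 kinases. Compound was tested at 1 and 10 μM. The read-out is the binding inhibition score relative to control.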

For assay [14], the target named is Mitogen-activated protein kinase 13 (Homo sapiens) (UniProt O15264). Description: Inhibition of p38d in human SKCO1 cells at 1 uM after 4 hrs using biotin labeled DLKPGNLAVNEDCELK probe by mass-spectrometric analysis relative to control. The format is cell-based.
Sequence of Mitogen-activated protein kinase 13 (Homo sapiens) (O15264 whole entry): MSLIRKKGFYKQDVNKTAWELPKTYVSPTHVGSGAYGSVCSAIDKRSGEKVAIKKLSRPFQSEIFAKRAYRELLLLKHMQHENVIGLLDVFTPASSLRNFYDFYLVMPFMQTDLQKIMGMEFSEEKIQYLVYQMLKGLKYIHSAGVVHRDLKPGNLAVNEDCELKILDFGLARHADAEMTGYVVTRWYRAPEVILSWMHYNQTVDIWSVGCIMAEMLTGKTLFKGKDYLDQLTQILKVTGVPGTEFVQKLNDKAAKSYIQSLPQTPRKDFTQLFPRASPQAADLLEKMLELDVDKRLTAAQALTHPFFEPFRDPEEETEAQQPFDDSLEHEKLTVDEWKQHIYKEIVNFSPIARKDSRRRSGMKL
Assay [15] deals with Serine/threonine-protein kinase MARK2 (Homo sapiens) (UniProt Q7KZI7). Description: Inhibition of MARK2 in human SKCO1 cells at 1 uM after 4 hrs using biotin labeled EVAVKIIDK probe by mass-spectrometric analysis relative to control. The class given is cell-based.
Sequence of Serine/threonine-protein kinase MARK2 (Homo sapiens) (Q7KZI7 whole entry): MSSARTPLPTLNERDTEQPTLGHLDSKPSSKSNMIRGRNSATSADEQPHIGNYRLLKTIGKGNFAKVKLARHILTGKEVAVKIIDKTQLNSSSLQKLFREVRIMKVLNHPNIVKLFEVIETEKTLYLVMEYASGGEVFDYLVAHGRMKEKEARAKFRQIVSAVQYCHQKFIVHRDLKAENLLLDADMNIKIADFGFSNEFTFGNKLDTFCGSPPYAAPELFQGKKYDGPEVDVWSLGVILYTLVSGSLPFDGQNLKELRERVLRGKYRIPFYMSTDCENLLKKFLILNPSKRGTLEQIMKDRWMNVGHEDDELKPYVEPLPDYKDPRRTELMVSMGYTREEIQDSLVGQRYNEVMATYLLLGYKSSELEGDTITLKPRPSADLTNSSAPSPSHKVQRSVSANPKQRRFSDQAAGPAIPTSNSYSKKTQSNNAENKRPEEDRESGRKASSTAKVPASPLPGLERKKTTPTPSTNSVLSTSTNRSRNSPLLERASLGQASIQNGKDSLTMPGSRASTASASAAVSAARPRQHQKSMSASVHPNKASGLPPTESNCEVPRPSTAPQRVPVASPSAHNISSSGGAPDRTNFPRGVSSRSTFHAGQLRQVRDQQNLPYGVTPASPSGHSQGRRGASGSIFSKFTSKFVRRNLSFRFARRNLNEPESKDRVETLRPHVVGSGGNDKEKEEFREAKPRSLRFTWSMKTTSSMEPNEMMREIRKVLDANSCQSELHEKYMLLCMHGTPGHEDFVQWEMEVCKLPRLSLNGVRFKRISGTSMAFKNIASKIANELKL

Sequence of Leucine-rich repeat-containing protein 15 (Homo sapiens) (Q8TF66 whole entry): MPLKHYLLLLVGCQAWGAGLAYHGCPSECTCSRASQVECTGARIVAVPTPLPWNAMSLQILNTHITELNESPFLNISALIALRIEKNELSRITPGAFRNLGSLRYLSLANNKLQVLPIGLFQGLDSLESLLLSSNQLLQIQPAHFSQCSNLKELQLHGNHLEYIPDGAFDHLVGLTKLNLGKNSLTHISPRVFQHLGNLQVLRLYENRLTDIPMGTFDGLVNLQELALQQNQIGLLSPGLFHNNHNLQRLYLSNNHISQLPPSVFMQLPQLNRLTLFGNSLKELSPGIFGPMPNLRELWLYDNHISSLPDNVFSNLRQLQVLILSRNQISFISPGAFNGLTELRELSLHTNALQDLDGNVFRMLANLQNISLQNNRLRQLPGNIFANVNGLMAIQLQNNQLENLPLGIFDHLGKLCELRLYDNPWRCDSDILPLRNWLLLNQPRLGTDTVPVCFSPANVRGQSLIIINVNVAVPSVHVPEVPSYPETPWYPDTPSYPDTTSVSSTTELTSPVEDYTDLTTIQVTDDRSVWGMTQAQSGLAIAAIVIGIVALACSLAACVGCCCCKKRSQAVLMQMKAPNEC
Sequence of Apoptosis regulator BAX (Homo sapiens) (Q07812 whole entry): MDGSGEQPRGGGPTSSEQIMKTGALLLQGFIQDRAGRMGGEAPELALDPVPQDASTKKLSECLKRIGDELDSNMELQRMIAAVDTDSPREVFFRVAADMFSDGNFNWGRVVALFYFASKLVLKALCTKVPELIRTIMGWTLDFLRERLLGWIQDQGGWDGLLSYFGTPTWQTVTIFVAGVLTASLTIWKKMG

Regarding `C=CC(=O)Nc1ccccc1Nc1nc(Nc2ccc(N3CCN(CCOCCOCCOCCNC(=O)CCCC[C@@H]4SC[C@@H]5NC(=O)N[C@@H]54)CC3)cc2)ncc1Cl`, the result in [1], in [2], in [3], in [4], in [5] and in assay [6] was Active. Moreover, the result in assay [7], in [8], in assay [9] and in assay [10] was Active.

Turning to `COc1cc(O)c2c(c1)/C=C/C[C@H](O)[C@H](O)C(=O)/C=C\C[C@H](C)OC2=O`, the results for the Activity in assay [11], in assay [12] and in assay [13] were 16%, 0.35% and 0.75%, respectively.

Take `C=CC(=O)Nc1ccccc1Nc1nc(Nc2ccc(N3CCN(C)CC3)cc2)ncc1Cl`: the values for the inhibition in assay [14] and in [15] were -8.5% and -5.7%, respectively.
